Source: ChEMBL document CHEMBL2331220, “Benzimidazole clubbed with triazolo-thiadiazoles and triazolo-thiadiazines: new anticancer agents” (2013)

How the values were obtained:
Format in all cases: functional
MDA-MB-468 = experiment: Cytotoxicity against human MDA-MB-468 cells after 48 hrs by SRB assay; settings: MDA-MB-468, 48 h
In short: (§1)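 NCI 60-line five-dose screen. Cells were preincubated 24 h at 37 °C under 5% CO2 and 100% humidity, and time-zero plates were TCA-fixed when compound was added. Five 10-fold concentrations (0.01–100) were tested for 48 h. Cells were fixed with cold TCA (final 10%, 60 min, 4 °C), stained with 0.4% SRB for 10 min, and read at 515 nm. GI50, TGI and LC50 came from growth-percentage formulas, with out-of-range values given as > or <.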

T47D = experiment: Cytotoxicity against human T47D cells after 48 hrs by SRB assay
In short: (§2)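 NCI 60-line five-dose screen: cells plated, held 24 h at 37 °C, 5% CO₂ before treatment, with a TCA-fixed time-zero plate. Five final concentrations (0.01–100 µM, 10-fold dilutions) for 48 h. Cells fixed with cold TCA (10% final) and stained with 0.4% SRB in 1% acetic acid. Dye dissolved in 10 mM Tris and read at 515 nm. GI₅₀, TGI and LC₅₀ taken from percent-growth curves.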

Hs-578T = experiment: Cytotoxicity against human Hs578T cells after 48 hrs by SRB assay
In short: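 NCI five-dose screen: cells preincubated 24 h at 37 °C, 5% CO₂, with time-zero plates TCA-fixed. Five 10-fold dilutions (0.01–100) were added and cells incubated for 48 h, then fixed in 10% TCA for 60 min at 4 °C. Staining used 0.4% SRB in 1% acetic acid, solubilised in 10 mM Tris, with A515 read. GI₅₀, TGI and LC₅₀ were derived from Tz, control and test absorbances.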

DU-145 = experiment: Cytotoxicity against human DU145 cells after 48 hrs by SRB assay; settings: DU-145, 48 h; in short: as §1
PC-3 = experiment: Cytotoxicity against human PC3 cells after 48 hrs by SRB assay; settings: PC-3, 48 h; in short: as §1
TK-10 = experiment: Cytotoxicity against human TK10 cells after 48 hrs by SRB assay; settings: TK-10, 48 h; in short: as §2
NCI/ADR-RES = experiment: Cytotoxicity against human NCI/ADR-RES cells after 48 hrs by SRB assay; in short: as §1
OVCAR-4 = experiment: Cytotoxicity against human OVCAR4 cells after 48 hrs by SRB assay; settings: OVCAR-4, 48 h; in short: as §1
IGROV-1 [1] = experiment: Cytotoxicity against human IGROV1 cells after 48 hrs by SRB assay; settings: IGROV-1, 48 h; in short: as §1
MDA-MB-435 = experiment: Cytotoxicity against human MDA-MB-435 cells after 48 hrs by SRB assay; settings: MDA-MB-435, 48 h; in short: as §1
U-251 = experiment: Cytotoxicity against human U251 cells after 48 hrs by SRB assay; settings: U-251, 48 h; in short: as §2
SF-295 = experiment: Cytotoxicity against human SF295 cells after 48 hrs by SRB assay; settings: SF-295, 48 h; in short: as §1
HCT-15 = experiment: Cytotoxicity against human HCT15 cells after 48 hrs by SRB assay; settings: HCT-15, 48 h; in short: as §1
COLO 205 = experiment: Cytotoxicity against human COLO205 cells after 48 hrs by SRB assay; settings: COLO 205, 48 h; in short: as §1
NCI-H226 = experiment: Cytotoxicity against human NCI-H226 cells after 48 hrs by SRB assay; settings: NCI-H226, 48 h; in short: as §1
MOLT-4 = experiment: Cytotoxicity against human MOLT4 cells after 48 hrs by SRB assay; settings: MOLT-4, 48 h; in short: as §1
CCRF-CEM = experiment: Cytotoxicity against human CCRF-CEM cells after 48 hrs by SRB assay; in short: as §1
IGROV-1 [2] = experiment: Cytotoxicity against human IGROV1 cells assessed as cell growth at 10 uM after 48 hrs by SRB assay relative to control; settings: IGROV-1, 48 h, read-out: Activity
In short: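 Single-dose NCI screen. Compound was added at 1 × 10^-5 M and cultures were incubated 48 h. End point was sulforhodamine B protein staining, reported as percent growth of treated cells versus untreated control cells.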

[3] = read-out: LC50 (the source's name)
[4] = read-out: pLC50 (the source's name) (converted)

Work on `O=C(CCc1nnc2sc(-c3ccc(Cl)cc3Cl)nn12)c1nc2ccccc2[nH]1` yielded a GI50 (MDA-MB-468; read-out: GI50) of 0.699 µM, an LC50 (MDA-MB-468; read-out: LC50) of 5.41 µM and a TGI (MDA-MB-468; read-out: TGI) of 2.15 µM. It also gave a GI50 (MDA-MB-468; read-out: pGI50 (converted)) of 0.692 µM, an LC50 (MDA-MB-468; read-out: pLC50 (converted)) of 5.37 µM and a TGI (MDA-MB-468; read-out: pTGI (converted)) of 2.14 µM. It also gave a GI50 (T47D; read-out: GI50) of 0.753 µM, an LC50 (concentration giving 50% net cell kill) (T47D; read-out: LC50) of 7.06 µM and a TGI (T47D; read-out: TGI) of 2.51 µM. It also gave a GI50 (T47D; read-out: pGI50 (converted)) of 0.759 µM, an LC50 (concentration giving 50% net cell kill) (T47D; read-out: pLC50 (converted)) of 7.08 µM and a TGI (T47D; read-out: pTGI (converted)) of 2.51 µM. The GI50 (Hs-578T; read-out: GI50) was 0.478 µM, the CC50 (Hs-578T; [3]) was over 100 µM and the GI50 (Hs-578T; read-out: pGI50 (converted)) was 0.479 µM. The CC50 (Hs-578T; [4]) was over 100 µM, the GI50 (DU-145; read-out: GI50) was 1.2 µM and the CC50 (DU-145; [3]) was 5.02 µM. It also gave a TGI (DU-145; read-out: TGI) of 2.46 µM, a GI50 (DU-145; read-out: pGI50 (converted)) of 1.2 µM and a CC50 (DU-145; [4]) of 5.01 µM. It also gave a TGI (DU-145; read-out: pTGI (converted)) of 2.45 µM, a GI50 (PC-3; read-out: GI50) of 0.695 µM and an LC50 (concentration killing 50% of cells) (PC-3; read-out: LC50) of over 100 µM. The TGI (PC-3; read-out: TGI) was 3.9 µM, the GI50 (PC-3; read-out: pGI50 (converted)) was 0.692 µM and the LC50 (concentration killing 50% of cells) (PC-3; read-out: pLC50 (converted)) was over 100 µM. The TGI (PC-3; read-out: pTGI (converted)) was 3.89 µM, the GI50 (TK-10; read-out: GI50) was 2.01 µM and the LC50 (TK-10; read-out: LC50) was 6.3 µM. The TGI (TK-10; read-out: TGI) was 3.55 µM, the GI50 (TK-10; read-out: pGI50 (converted)) was 2 µM and the LC50 (TK-10; read-out: pLC50 (converted)) was 6.31 µM. It also gave a TGI (TK-10; read-out: pTGI (converted)) of 3.55 µM, a GI50 (NCI/ADR-RES; read-out: GI50) of 1.56 µM and an LC50 (NCI/ADR-RES; read-out: LC50) of over 100 µM. It also gave a TGI (NCI/ADR-RES; read-out: TGI) of 5.8 µM, a GI50 (NCI/ADR-RES; read-out: pGI50 (converted)) of 1.55 µM and an LC50 (NCI/ADR-RES; read-out: pLC50 (converted)) of over 100 µM. The TGI (NCI/ADR-RES; read-out: pTGI (converted)) was 5.75 µM, the GI50 (OVCAR-4; read-out: GI50) was 0.971 µM and the CC50 (OVCAR-4; [3]) was 8.04 µM. For the same compound, the TGI (OVCAR-4; read-out: TGI) was 2.82 µM, the GI50 (OVCAR-4; read-out: pGI50 (converted)) was 0.977 µM and the CC50 (OVCAR-4; [4]) was 8.13 µM. It also gave a TGI (OVCAR-4; read-out: pTGI (converted)) of 2.82 µM, a GI50 (IGROV-1 [1]; read-out: GI50) of 1.31 µM and a TGI (IGROV-1 [1]; read-out: TGI) of 3.51 µM. For the same compound, the GI50 (IGROV-1 [1]; read-out: pGI50 (converted)) was 1.32 µM, the TGI (IGROV-1 [1]; read-out: pTGI (converted)) was 3.47 µM and the GI50 (MDA-MB-435; read-out: GI50) was 0.265 µM. It also gave a TGI (MDA-MB-435; read-out: TGI) of 0.842 µM, a GI50 (MDA-MB-435; read-out: pGI50 (converted)) of 0.263 µM and a TGI (MDA-MB-435; read-out: pTGI (converted)) of 0.851 µM. For the same compound, the GI50 (U-251; read-out: GI50) was 1.28 µM, the CC50 (U-251; [3]) was 5.34 µM and the TGI (U-251; read-out: TGI) was 2.61 µM. The GI50 (U-251; read-out: pGI50 (converted)) was 1.29 µM, the CC50 (U-251; [4]) was 5.37 µM and the TGI (U-251; read-out: pTGI (converted)) was 2.63 µM. The GI50 (SF-295; read-out: GI50) was 1.03 µM, the TGI (SF-295; read-out: TGI) was 2.73 µM and the GI50 (SF-295; read-out: pGI50 (converted)) was 1.02 µM. The TGI (SF-295; read-out: pTGI (converted)) was 2.75 µM, the GI50 (HCT-15; read-out: GI50) was 0.489 µM and the TGI (HCT-15; read-out: TGI) was 2.21 µM. The GI50 (HCT-15; read-out: pGI50 (converted)) was 0.49 µM, the TGI (HCT-15; read-out: pTGI (converted)) was 2.24 µM and the GI50 (COLO 205; read-out: GI50) was 0.767 µM. It also gave a CC50 (COLO 205; [3]) of 5.5 µM, a TGI (COLO 205; read-out: TGI) of 2.21 µM and a GI50 (COLO 205; read-out: pGI50 (converted)) of 0.759 µM. The CC50 (COLO 205; [4]) was 5.5 µM, the TGI (COLO 205; read-out: pTGI (converted)) was 2.19 µM and the GI50 (NCI-H226; read-out: GI50) was 0.244 µM. For the same compound, the CC50 (NCI-H226; [3]) was 2.59 µM, the TGI (NCI-H226; read-out: TGI) was 0.696 µM and the GI50 (NCI-H226; read-out: pGI50 (converted)) was 0.245 µM. It also gave a CC50 (NCI-H226; [4]) of 2.57 µM, a TGI (NCI-H226; read-out: pTGI (converted)) of 0.692 µM and a GI50 (MOLT-4; read-out: GI50) of 0.282 µM. It also gave a CC50 (MOLT-4; [3]) of over 100 µM, a TGI (MOLT-4; read-out: TGI) of over 100 µM and a GI50 (MOLT-4; read-out: pGI50 (converted)) of 0.282 µM. The CC50 (MOLT-4; [4]) was over 100 µM, the TGI (MOLT-4; read-out: pTGI) was over 100 µM and the GI50 (CCRF-CEM; read-out: GI50) was 0.265 µM. For the same compound, the CC50 (CCRF-CEM; [3]) was over 100 µM, the TGI (CCRF-CEM; read-out: TGI) was 0.974 µM and the GI50 (CCRF-CEM; read-out: pGI50 (converted)) was 0.263 µM. It also gave a CC50 (CCRF-CEM; [4]) of over 100 µM, a TGI (CCRF-CEM; read-out: pTGI (converted)) of 0.977 µM and a growth at 10 µM (IGROV-1 [2]) of 0.38%.
